The record followed here is ChEMBL document CHEMBL4145554, “Structure-activity relationships of talaumidin derivatives: Their neurite-outgrowth promotion in vitro and optic nerve regeneration in vivo” (Eur J Med Chem, 2018).

Active and inactive are the calls of the source. The calls are words filed in the database; no cut-off is given here.

For the first test, the system named is PC-12. Kind of test: Neurite-outgrowth promoting activity in NGF-differentiated rat PC12 cells assessed as increase in neurite length at 30 uM after 4 days by methylene blue staining based phase contrast microscopic method. It counts as functional, cell-based. Summed up: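 Cells seeded at 8 × 10^3 cells/cm2 in DMEM/10% HS/5% FBS/antibiotics, 24 h, 37 °C, 5% CO2; medium then switched to DMEM/2% HS/1% FBS with test sample plus 2 ng/mL NGF for 4 days, triplicate wells. Fixed in 4% paraformaldehyde, methylene blue stained; longest neurite of 5 differentiated cells in 5 random images per well measured, ≥100 cells per sample; Dunnett's t-test.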
`Cc1ccc([C@H]2O[C@@H](c3ccc(C)cc3)[C@@H](C)[C@H]2C)cc1`: the result was Active.

With `COc1cc([C@H]2O[C@H](c3ccc4c(c3)OCO4)[C@@H](C)[C@@H]2C)ccc1O`, the result was Active.

In the case of `c1cc2c(cc1[C@@H]1CC[C@H](c3ccc4c(c3)OCO4)O1)OCO2`, the outcome was Active.

Take `COc1cc([C@H]2O[C@@H](c3ccc4c(c3)OCO4)[C@@H](C)[C@H]2C)ccc1O`: the outcome was Active.

Take `COc1cc(-c2oc(-c3ccc(O)c(OC)c3)c(C)c2C)ccc1O`: the outcome was Active.

Turning to `COc1cc(-c2oc(-c3ccc4c(c3)OCO4)c(C)c2C)ccc1O`, the outcome was Active.

In the case of `C[C@@H]1[C@H](C)CO[C@@H]1c1ccc2c(c1)OCO2`, the outcome was inactive.

In the case of `Cc1c(-c2ccc3c(c2)OCO3)oc(-c2ccc3c(c2)OCO3)c1C`, the result was Active.

For `C[C@@H]1[C@H](C)[C@H](c2ccc(O)cc2)O[C@@H]1c1ccc(O)cc1`, the result was Active.

With `Cc1c(-c2ccc(O)cc2)oc(-c2ccc(O)cc2)c1C`, the outcome was Active.

As for `COc1cc([C@H]2O[C@@H](c3ccc(O)c(OC)c3)[C@@H](C)[C@H]2C)ccc1O`, the outcome was Active.

Regarding `COc1cc(C2OC(c3ccc4c(c3)OCO4)C(C)C2C)ccc1O` (racemic), the outcome was Active.

In the case of `COc1ccc([C@H]2O[C@@H](c3ccc(OC)cc3)[C@@H](C)[C@H]2C)cc1`, the outcome was Active.

Regarding `COc1ccc(-c2oc(-c3ccc(OC)cc3)c(C)c2C)cc1`, the outcome was Active.

On to `Cc1ccc(-c2oc(-c3ccc(C)cc3)c(C)c2C)cc1`, for which the result was Active.

In another test the test system is Mus musculus. The test is described as follows: In vivo neurite-outgrowth promoting activity in C57BL/6 mouse assessed as regeneration of injured optic nerve by measuring GAP-43 positive axons extending over injury site at 30 uM measured 2 weeks post optic nerve injury by fluorescence microscopic method. It counts as functional, organism-based. Summed up: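 Male mice, 9 weeks old, anesthetized with intraperitoneal sodium pentobarbital (30e40 mg/kg); optic nerve crushed with forceps 1 mm behind the eyeball. Longitudinal […] cryosections (OCT) stained with anti-GAP43 (1:250) plus fluorescent secondary; regenerating axons counted manually at […] from injury site, ≥8 sections per condition, 6 mice/group; Dunnett's t-test versus injury.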
For the compound `COc1cc([C@H]2O[C@H](c3ccc4c(c3)OCO4)[C@@H](C)[C@@H]2C)ccc1O`, the result was Active.

Regarding `COc1cc(C2OC(c3ccc4c(c3)OCO4)C(C)C2C)ccc1O` (racemic), the outcome was Active.
